Results taken from ChEMBL document CHEMBL4118202, “Chiral analogues of (+)-cyclazosin as potent α1B-adrenoceptor selective antagonist” (Bioorg Med Chem, 2018).

Assays:
[1] = biological target: T1, Alpha-1A adrenergic receptor (Rattus norvegicus, UniProt P43140); test: Antagonist activity at alpha1A adrenergic receptor in Wistar rat prostatic rat vas deferens assessed as inhibition of noradrenaline-induced contraction preincubated for 30 mins followed by noradrenaline addition measured after 45 mins in presence of cocaine hydrochloride; format: functional; details: read-out: pA2 (converted)
T1 sequence (P43140 whole entry): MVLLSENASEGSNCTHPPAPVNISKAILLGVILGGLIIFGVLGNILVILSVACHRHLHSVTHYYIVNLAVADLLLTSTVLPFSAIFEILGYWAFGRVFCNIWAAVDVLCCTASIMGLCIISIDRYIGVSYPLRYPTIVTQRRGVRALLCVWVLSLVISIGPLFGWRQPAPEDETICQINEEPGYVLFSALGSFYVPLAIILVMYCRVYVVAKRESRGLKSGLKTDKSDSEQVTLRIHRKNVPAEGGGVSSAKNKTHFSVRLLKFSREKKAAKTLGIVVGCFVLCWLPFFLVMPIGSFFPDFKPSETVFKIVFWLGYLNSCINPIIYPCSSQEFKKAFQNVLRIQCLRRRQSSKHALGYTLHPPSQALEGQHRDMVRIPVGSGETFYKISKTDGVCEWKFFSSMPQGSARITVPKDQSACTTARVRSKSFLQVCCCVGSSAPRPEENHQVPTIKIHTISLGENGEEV
In short: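 Prostatic rat vas deferens, 2 cm portions, held at 0.35 g in Tyrode (pH 7.4, 37 °C, 95% O2/5% CO2). Cocaine 10 μM added 20 min before the agonist. Tissue equilibrated 45 min and primed twice with 10 μM noradrenaline. Isotonic cumulative noradrenaline curves were run before and after 30 min antagonist. pA2 came from Schild plots (≥3 concentrations); otherwise pKB (van Rossum). n ≥ 4.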

[2] = biological target: T2, Alpha-1B adrenergic receptor (Homo sapiens, UniProt P35368); test: Displacement of [3H]prazosin from human alpha1B adrenergic receptor expressed in CHO cell membranes after 30 mins by rapid filtration method
T2 sequence (P35368 whole entry): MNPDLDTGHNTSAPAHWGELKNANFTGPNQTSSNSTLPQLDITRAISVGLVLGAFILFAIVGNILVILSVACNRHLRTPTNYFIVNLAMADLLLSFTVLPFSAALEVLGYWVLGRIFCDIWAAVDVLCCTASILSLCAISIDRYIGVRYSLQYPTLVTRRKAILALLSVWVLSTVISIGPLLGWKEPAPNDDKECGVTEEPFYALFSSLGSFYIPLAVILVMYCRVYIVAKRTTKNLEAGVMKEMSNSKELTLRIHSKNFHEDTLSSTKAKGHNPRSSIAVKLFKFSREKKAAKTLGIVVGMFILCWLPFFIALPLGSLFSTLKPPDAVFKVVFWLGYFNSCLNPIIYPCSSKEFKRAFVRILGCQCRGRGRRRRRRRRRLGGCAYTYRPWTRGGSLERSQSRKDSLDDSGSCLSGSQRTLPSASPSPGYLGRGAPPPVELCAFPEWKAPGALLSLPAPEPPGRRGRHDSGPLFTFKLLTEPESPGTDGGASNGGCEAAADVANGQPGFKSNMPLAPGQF
In short: (§1)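 Membranes (30 μg protein) from CHO cells stably transfected with the human α1a, α1b or α1d receptor. Incubated 30 min at 25 °C in 50 mM Tris-HCl pH 7.4 with 0.1–0.4 nM [3H]prazosin and competitor 1 pM–10 μM. Nonspecific binding defined by 10 μM phentolamine. Stopped by rapid filtration through PEI-treated filters. IC50 converted to Ki by Cheng-Prusoff; pKi from 2–3 experiments in triplicate.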

[3] = biological target: T3, Alpha-1A adrenergic receptor (Homo sapiens, UniProt P35348); test: Displacement of [3H]prazosin from human alpha1A adrenergic receptor expressed in CHO cell membranes after 30 mins by rapid filtration method; in short: as §1
T3 sequence (P35348 whole entry): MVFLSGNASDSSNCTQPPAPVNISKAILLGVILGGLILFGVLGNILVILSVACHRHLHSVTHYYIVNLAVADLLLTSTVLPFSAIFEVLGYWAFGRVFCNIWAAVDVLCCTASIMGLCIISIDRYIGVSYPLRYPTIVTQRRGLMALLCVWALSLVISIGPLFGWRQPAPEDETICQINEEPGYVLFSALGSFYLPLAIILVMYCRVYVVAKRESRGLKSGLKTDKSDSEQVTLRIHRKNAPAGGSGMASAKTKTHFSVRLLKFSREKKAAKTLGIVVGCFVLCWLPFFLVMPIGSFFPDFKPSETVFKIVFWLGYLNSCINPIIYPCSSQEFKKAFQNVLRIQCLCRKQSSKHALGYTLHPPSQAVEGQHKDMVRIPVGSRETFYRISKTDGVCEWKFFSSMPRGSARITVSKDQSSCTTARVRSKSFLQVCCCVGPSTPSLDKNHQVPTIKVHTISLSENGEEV

[4] = biological target: T4, Alpha-1B adrenergic receptor (Rattus norvegicus) (UniProt P15823); test: Antagonist activity at alpha1B adrenergic receptor in Wistar rat spleen assessed as inhibition of phenylephrine-induced contraction incubated for 30 mins in presence of beta-adrenoceptor blocker propranolol hydrochloride; format: functional
T4 sequence (whole entry): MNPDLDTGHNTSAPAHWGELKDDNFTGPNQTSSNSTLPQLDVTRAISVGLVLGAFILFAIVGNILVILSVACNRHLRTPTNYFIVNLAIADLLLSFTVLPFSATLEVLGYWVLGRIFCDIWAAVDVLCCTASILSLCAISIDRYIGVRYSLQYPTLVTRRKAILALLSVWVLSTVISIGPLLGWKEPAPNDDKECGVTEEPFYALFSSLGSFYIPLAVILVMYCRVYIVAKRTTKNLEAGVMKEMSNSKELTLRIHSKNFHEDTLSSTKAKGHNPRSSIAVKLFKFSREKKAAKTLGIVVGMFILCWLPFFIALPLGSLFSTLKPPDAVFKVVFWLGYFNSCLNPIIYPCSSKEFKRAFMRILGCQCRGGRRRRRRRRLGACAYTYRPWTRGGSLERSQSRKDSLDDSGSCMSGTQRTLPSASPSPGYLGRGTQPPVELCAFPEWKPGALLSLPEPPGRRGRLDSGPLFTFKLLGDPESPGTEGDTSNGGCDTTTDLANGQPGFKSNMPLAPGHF
In short: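 Spleen bisected longitudinally into strips in Krebs with propranolol 4 μM, held at 1 g and equilibrated 2 h. Two isometric cumulative phenylephrine curves, each followed by 30 min washing. Third curve after 30 min vehicle or antagonist. Potency as pA2 (Schild) or pKB at one concentration (van Rossum). Responses as % of control maximum; n ≥ 4.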

[5] = biological target: T5, Alpha-1D adrenergic receptor (Homo sapiens, UniProt P25100); test: Displacement of [3H]prazosin from human alpha1D adrenergic receptor expressed in CHO cell membranes after 30 mins by rapid filtration method; in short: as §1
T5 sequence (P25100 whole entry): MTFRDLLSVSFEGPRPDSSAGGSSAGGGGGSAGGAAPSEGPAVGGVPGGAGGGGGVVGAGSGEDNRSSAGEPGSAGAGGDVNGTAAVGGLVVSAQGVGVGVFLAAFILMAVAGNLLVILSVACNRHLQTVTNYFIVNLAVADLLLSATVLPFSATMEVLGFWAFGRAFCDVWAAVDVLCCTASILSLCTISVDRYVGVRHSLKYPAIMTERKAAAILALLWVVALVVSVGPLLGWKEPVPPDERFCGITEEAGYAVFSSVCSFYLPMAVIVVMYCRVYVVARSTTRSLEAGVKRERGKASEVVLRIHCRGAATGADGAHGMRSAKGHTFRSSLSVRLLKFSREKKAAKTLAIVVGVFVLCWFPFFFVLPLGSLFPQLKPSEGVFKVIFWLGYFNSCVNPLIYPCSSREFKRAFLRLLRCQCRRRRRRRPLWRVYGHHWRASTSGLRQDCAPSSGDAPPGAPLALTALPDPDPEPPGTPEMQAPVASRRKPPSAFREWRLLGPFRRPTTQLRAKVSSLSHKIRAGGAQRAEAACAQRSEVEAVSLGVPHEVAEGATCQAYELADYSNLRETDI

[6] = biological target: T2, Alpha-1B adrenergic receptor; test: Binding affinity to human alpha1B adrenergic receptor

Kb [1] [nM] | Ki [2] [nM] | Ki [3] [nM] | pKb [4] | Ki [5] [nM] | Ki [6] [nM] | SMILES
0.589 | 0.0708 | 0.589 | 9.67 | 0.0603 | – | COc1cc2nc(N3CCN(C(=O)c4ccco4)[C@@H]4CCCC[C@@H]43)nc(N)c2cc1OC
– | – | – | 8.86 | – | 0.135 to 0.692 | COc1cc2nc(N3CCN(C(=O)c4ccco4)[C@H]4CCCC[C@H]43)nc(N)c2cc1OC [CYCLAZOSIN]
